Fewer inactive variants are shown than the library holds.

The labels stand for the following.
B1: tRNA (parent)
chain: GUUCCGUUGGCGUAAUGGUAACGCGUCUCCCUCCUAAGGAGAAGACUGCGGGUUCGAGUCCCGUACGGAACG

The data set covers variants of B1. Description: yeast fitness relative to wild type (ratio to wild type); higher = fitter; tRNA-Arg(CCU), competitive growth, 37 C, YPD. In outline: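 Amplicons of the tRNA-Arg(CCU) gene were sequenced, 100-nucleotide paired-end, from the start population and from each end population of a pooled yeast competition. The competition, in six parallel replicates, lasted 24 hours in YPD at 37°C. Fitness relative to wild type was calculated from changes in genotype frequencies. Genotypes had to have ≥ 100 starting reads, and estimates < 0.5 were set to 0.5.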
Regarding G9C C29U, the yeast fitness is 0.674. As for G9C C30G U53C, the yeast fitness is not above 0.5. G9C C11G C24U: the yeast fitness is not above 0.5.

For the variant G9C C11A G23A A37U C60U, the yeast fitness is not above 0.5. Under G9C C11G G56A stands not above 0.5; under G9C C31A C49G, 0.574; under G9C C27G, 0.581. With G9C C27A, the yeast fitness is 0.732. For G9C C11G C24U C31U G67U, the yeast fitness was not above 0.5. As for G9C C24G A40U C55A, the yeast fitness is not above 0.5. Take G9C C46U A57C: the yeast fitness stood at 0.662.

As to G9C C61A G67A, the yeast fitness is not above 0.5. For G9C C29U A36U G63A G67A, the yeast fitness was not above 0.5. The result for G9C G12C U47G G67C reads 0.607. On to G9C C34U C55A A57C, for which the yeast fitness is not above 0.5. G9C C24G G39C C55U A65C: the yeast fitness is not above 0.5. Consider G9C C24U U26G U54G, for which the yeast fitness was not above 0.5. Consider G9C G23A A40C C55G A65G, for which the yeast fitness is not above 0.5. As for G9C G38A A57C, the yeast fitness was not above 0.5.

In the case of G9C A45U C55G C61U, the yeast fitness is not above 0.5.

As for G9C G44C C66U, the yeast fitness came to 0.568. For the variant G9C C29U A36U G67A, the yeast fitness was determined as 0.501. For G9C G18C C49G, the yeast fitness is not above 0.5. The result for G9C C24G C60U U64A reads not above 0.5; that for G9C C31G A40C A45C G48C, 0.668.

Turning to G9C G39C G67U, the yeast fitness was not above 0.5.

With G9C C11G A57C A70C, the yeast fitness was not above 0.5. Turning to G9C G12C C31A A40U G67A, the yeast fitness was determined as 0.557. As for G9C G39A G68C A69C, the yeast fitness is not above 0.5. G9C G18C: the yeast fitness was 0.525. In the case of G9C G10A C29U A37U C62U G67A A70C, the yeast fitness was not above 0.5. The result for G9C C22U G48C G51C reads 0.595; that for G9C G39C C55G C62G A65C, not above 0.5; that for G9C C33G G39A C66G, 0.59. Turning to G9C G23C C30G G44A G58C G63A A70G, the yeast fitness is not above 0.5. For the variant G9C G12A C61G, the yeast fitness was not above 0.5. Regarding G9C C31U, the yeast fitness is 0.676. G9C C31G: the yeast fitness was 0.66. As to G9C C30U U47A G67C, the yeast fitness was 0.559.

In the case of G9C C27A C55U, the yeast fitness is not above 0.5. For G9C C24U C30G G51A C60U, the yeast fitness is not above 0.5. On to G9C C22A C34A C55G A65G, for which the yeast fitness was found to be 0.526.

Regarding G9C G23A C33G, the yeast fitness was not above 0.5. Consider G9C A45U, for which the yeast fitness is 0.771.

For G9C A45C, the yeast fitness is 0.587.

Regarding G9C C34G C61U C66U, the yeast fitness was determined as 0.58. Regarding G9C G39C A69U, the yeast fitness is not above 0.5. Under G9C C11G stands 0.525; under G9C C31A C62G C66U, not above 0.5; under G9C C22G C30U, 0.648. For the variant G9C A43C C55G, the yeast fitness is not above 0.5. As for G9C C27G C30G A40U C49U, the yeast fitness is not above 0.5. The result for G9C C22A G48C G63C reads not above 0.5. As to G9C C34A A57U, the yeast fitness was not above 0.5. The result for G9C C24G A65C reads not above 0.5. In the case of G9C C30A C60U, the yeast fitness was found to be 0.655. Consider G9C C27U A42U G63C, for which the yeast fitness was not above 0.5. In the case of G9C G10C C33U G48C C55G, the yeast fitness was not above 0.5.

In the case of G9C C29U C55U, the yeast fitness is 0.572. For the variant G9C C29U C55G, the yeast fitness was not above 0.5. Consider G9C C46U G48C C62U, for which the yeast fitness is not above 0.5.

As for G9C G17A U19C G23A A42G C49U C55U, the yeast fitness is not above 0.5. G9C G10C C29G C66U: the yeast fitness was not above 0.5.

In the case of G9C C27A C30A, the yeast fitness is not above 0.5. Under G9C C29G C34G C60G C62U stands not above 0.5; under G9C C34G C61U, 0.553.

In the case of G9C C55G, the yeast fitness turned out to be 0.542. G9C C27A A70G: the yeast fitness was 0.539. Consider G9C G23A A40C A45C, for which the yeast fitness is not above 0.5. Under G9C C24A C62G A69C stands not above 0.5. Turning to G9C G23A C34U, the yeast fitness was determined as 0.655.

G9C C22A C34A: the yeast fitness is not above 0.5. Consider G9C C31G U32G, for which the yeast fitness was not above 0.5. Take G9C C11U C30G A43C: the yeast fitness is not above 0.5. For G9C C30A U35C C46G U54C G67C, the yeast fitness is not above 0.5.

Turning to G9C A65U, the yeast fitness stood at 0.774. Under G9C A65G stands 0.78; under G9C C29G C34G C60G, 0.534.

As for G9C C34G A70G, the yeast fitness was not above 0.5.

On to G9C G18A C22G C29U U32G A57U, for which the yeast fitness is not above 0.5. Under G9C C27U G41A stands 0.728; under G9C C11G C24U C31U U59A, not above 0.5. With G9C G39C C61U, the yeast fitness was 0.544. With G9C G39C, the yeast fitness amounted to 0.64.

With G9C G17C G18C C62U A69G, the yeast fitness worked out at 0.629. For G9C A45U C55G, the yeast fitness is 0.533. For G9C G17A U19C G23A G67U, the yeast fitness is not above 0.5. Under G9C C29G C30G G41A stands not above 0.5. On to G9C G10C C61U, for which the yeast fitness is not above 0.5. Under G9C C46U stands 0.896. On to G9C C27U A40U A65G, for which the yeast fitness was not above 0.5. Regarding G9C C31G C66A G68C, the yeast fitness came out at 0.553. Take G9C C60U: the yeast fitness amounted to 0.618. Turning to G9C C60G, the yeast fitness is 0.53. As for G9C G44A, the yeast fitness came out at 0.673. Under G9C C49U C55U U64C stands not above 0.5. For G9C C29U A70G, the yeast fitness worked out at 0.602.

Consider G9C C24U A37C C61G, for which the yeast fitness is not above 0.5.

As to G9C C22G C61A, the yeast fitness turned out to be 0.611.

Turning to G9C C24G C33G U35A G48C C66A, the yeast fitness was not above 0.5. The result for G9C C34U reads 0.776. For the variant G9C C34G, the yeast fitness is 0.548. As for G9C C34A, the yeast fitness worked out at 0.536. Turning to G9C G18C U32G G41C C46U, the yeast fitness was not above 0.5. Turning to G9C C49U, the yeast fitness amounted to 0.703. On to G9C C49G, for which the yeast fitness was determined as 0.63. Turning to G9C G10A G12C A45U C60A, the yeast fitness is not above 0.5. As for G9C G41A C60G A65G, the yeast fitness is not above 0.5. Under G9C C24U C30G stands not above 0.5. The result for G9C A69C reads 0.821; that for G9C A69U, 0.841; that for G9C C22G C33G G63C A70G, 0.6.

Regarding G9C C34U A45C G48C, the yeast fitness was not above 0.5. In the case of G9C C24A, the yeast fitness was not above 0.5.

In the case of G9C C24G, the yeast fitness was not above 0.5. G9C C30G G68C: the yeast fitness was not above 0.5.

Regarding G9C G12A, the yeast fitness is 0.629. Consider G9C C29U C34G G48C C62U, for which the yeast fitness turned out to be 0.782. Regarding G9C G41A C55U U59A A70U, the yeast fitness was not above 0.5. Turning to G9C C62U G67C, the yeast fitness is not above 0.5.

For G9C C22G A57C, the yeast fitness was not above 0.5.

For the variant G9C G17A U19C G23A C49U C55U, the yeast fitness is not above 0.5. As to G9C A57U C60A, the yeast fitness was determined as 0.727. G9C G12A C62G G67A: the yeast fitness was determined as 0.618.

For the variant G9C G12A C29A G38A A69G, the yeast fitness was not above 0.5. Regarding G9C C22G C30A A42U U59C, the yeast fitness was not above 0.5.

In the case of G9C A65C A70U, the yeast fitness was determined as 0.539.

As for G9C C60G G67A, the yeast fitness amounted to 0.572.

G9C C24G G41A G52A C66U: the yeast fitness worked out at 0.602. The result for G9C C33A A43C reads not above 0.5; that for G9C C24U C34A G44C C46U G48A A69G, not above 0.5; that for G9C C30G, 0.578. For the variant G9C C30A, the yeast fitness was 0.664. Turning to G9C C30U, the yeast fitness is 0.628.

On to G9C C31G A40C G50C C55U C60G A69G, for which the yeast fitness amounted to 0.549. Take G9C C27U C33G A37G: the yeast fitness was not above 0.5. Regarding G9C C61U, the yeast fitness is 0.844. Turning to G9C C61G, the yeast fitness was found to be 0.61.

Regarding G9C C30A G38A A42G, the yeast fitness came to 0.515. On to G9C G10C C33U, for which the yeast fitness was not above 0.5.

As to G9C C31U A65U, the yeast fitness is not above 0.5. As for G9C G23C A57C, the yeast fitness was not above 0.5. For the variant G9C C27G C60U A69U, the yeast fitness was not above 0.5. Consider G9C C46U C49U, for which the yeast fitness is 0.692.

With G9C G10A G12C C22U A45U, the yeast fitness was not above 0.5.

With G9C A57U C62G, the yeast fitness is not above 0.5.

As to G9C C31G A40C C66U, the yeast fitness is not above 0.5.

Consider G9C C29U C30A G56A, for which the yeast fitness was not above 0.5.

As for G9C G10C G18C C33U G44C C46U C62U, the yeast fitness turned out to be 0.599. In the case of G9C C11U G18C C31A, the yeast fitness is not above 0.5. As for G9C G17A U64C, the yeast fitness is not above 0.5. With G9C C27A C29U A37C, the yeast fitness amounted to 0.637. The result for G9C C11U C22G A65U reads not above 0.5. For the variant G9C C11G G58A, the yeast fitness was not above 0.5. Take G9C C34G G52A G56A: the yeast fitness was not above 0.5.

On to G9C C22U C33G A43U A45U C46G U54A A65U, for which the yeast fitness is 0.67.

G9C A70C: the yeast fitness was 0.866. For G9C C11A A14G U47G A69C, the yeast fitness was not above 0.5. Under G9C C22U U47C stands 0.694. Consider G9C G23A C34U C66G, for which the yeast fitness is not above 0.5.

Regarding G9C G18C C49G A65U, the yeast fitness turned out to be 0.553. Turning to G9C C27U U47C C55U C62G A65G A69U, the yeast fitness is not above 0.5. For G9C C24U C30G G51A C60U A69C, the yeast fitness was not above 0.5. On to G9C G41C A45U G50A G67C, for which the yeast fitness turned out to be 0.616. Regarding G9C C66A, the yeast fitness is not above 0.5. Regarding G9C C66U, the yeast fitness was determined as 0.621. Under G9C G23A A40C C55G stands 0.549.

The values are drawn from the RNAGym collection of RNA variant scans (doi:10.1126/science.aae0568).
